One molecule from ChEMBL document CHEMBL1255350, “Plasma and cerebrospinal fluid pharmacokinetics of moxifloxacin in a patient with tuberculous meningitis” (Antimicrob Agents Chemother, 2008) can be followed below.

As usually defined, the Cmax is the highest concentration seen after dosing. The MIC is the lowest concentration that inhibits growth of the organism. The Tmax is the time at which the peak concentration occurs. In general, AUC refers to concentration integrated over time. Low readings indicate less exposure, high ones more exposure.

Data set [1] is described as follows: fAUC (0 to 24 hrs) in CSF of patient with intracerebral and leptomeningeal tuberculosis at 400 […], po QD measured on day 3. It is filed as ADME, organism-based, Cerebrospinal fluid. Also noted: route oral. The note with it: human, in vivo. Summed up:
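Same patient and sampling: oral 400 or 800 mg once daily at steady state, day 3 of each dose, predose to 24 h, with CSF from a lumbar drain and heparinized blood from an IV catheter. Free AUC0-24 was calculated assuming 40% protein binding.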

The test system of data set [2] is Homo sapiens. Nature of the data set: Cardiotoxicity in patient with intracerebral and leptomeningeal tuberculosis assessed as QT prolongation at 400 […], po […]. It counts as toxicity, organism-based. Also noted: route oral. The note with it: in vivo.
In data set [3] the test system is Homo sapiens. Nature of the data set: Renal toxicity in patient with intracerebral and leptomeningeal tuberculosis at 400 […], po QD measured on day 3. It is filed as organism-based. Also noted: route oral. The note with it: in vivo. Summed up: (§1)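 Safety was monitored during oral once-daily treatment at 400 and then 800 mg. QTc was tracked by ECG, and blood samples were taken for renal and liver function tests.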

Data set [4] deals with Homo sapiens. The data set is described as follows: Renal toxicity in patient with intracerebral and leptomeningeal tuberculosis at 800 […], po QD measured on day 3. It counts as organism-based. On the set-up: route oral. The note with it: in vivo.
The nature of data set [5]: Cmax in CSF of patient with intracerebral and leptomeningeal tuberculosis at 400 […], po QD measured on day 3. It is filed as ADME, organism-based, Cerebrospinal fluid. Also noted: route oral. The settings on record: human.
The subject of data set [6] is Mycobacterium tuberculosis. Nature of the data set: Antimicrobial activity against Mycobacterium tuberculosis. It counts as functional. Summed up: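 MIC for the patient's isolate was determined by the Middlebrook 7H10 agar dilution method. It was used to calculate AUC0-24/MIC ratios.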
The nature of data set [7]: Cmax in plasma of patient with intracerebral and leptomeningeal tuberculosis at 800 […], po QD measured on day 3. The settings on record: human. On the set-up: route oral. It is filed as ADME, organism-based. In short, it runs like this: (§2)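 Single patient with intracerebral and leptomeningeal TB without active meningitis. Oral dosing once daily at 400 mg, then 800 mg, each sampled at steady state on day 3. Blood and CSF were drawn through a peripheral intravenous catheter and an external lumbar drain into heparin tubes. Sampling was predose and at 2, 4, 8, 12 and 24 h. Plasma was spun 1,500 × g for 10 min at room temperature and stored at −20°C.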

The subject of data set [8] is Homo sapiens. Nature of the data set: Cardiotoxicity in patient with intracerebral and leptomeningeal tuberculosis assessed as QT prolongation at 800 […], po […]. It counts as toxicity, organism-based. Also noted: route oral. The note with it: in vivo.
Data set [9] relates to Homo sapiens. Nature of the data set: Hepatotoxicity in patient with intracerebral and leptomeningeal tuberculosis at 800 […], po QD measured on day 3. It counts as toxicity, organism-based. Also noted: route oral. The settings on record: in vivo. Summed up:
as §1

Data set [10] can be described thus: fAUC (0 to 24 hrs) in plasma of patient with intracerebral and leptomeningeal tuberculosis at 800 […], po QD measured on day 3. On the set-up: route oral. The note with it: human, in vivo. It counts as ADME, organism-based.
A short description of data set [11]: fAUC (0 to 24 hrs) in plasma of patient with intracerebral and leptomeningeal tuberculosis at 400 […], po QD measured on day 3. It is filed as ADME, organism-based. Also noted: route oral. The settings on record: human, in vivo.
Data set [12] is described as follows: fAUC (0 to 24 hrs) in CSF of patient with intracerebral and leptomeningeal tuberculosis at 800 […], po QD measured on day 3. The settings on record: human, in vivo. It counts as ADME, organism-based, Cerebrospinal fluid. Also noted: dose 800 mg/kg, route oral.
A short description of data set [13]: Cmax in plasma of patient with intracerebral and leptomeningeal tuberculosis at 400 […], po QD measured on day 3. The settings on record: human. Also noted: route oral. It is filed as ADME, organism-based.
A short description of data set [14]: Tmax in CSF of patient with intracerebral and leptomeningeal tuberculosis at 400 […], po QD measured on day 3. It counts as ADME, organism-based, Cerebrospinal fluid. Also noted: route oral. The settings on record: human.
The nature of data set [15]: AUC (0 to 24 hrs) in plasma of patient with intracerebral and leptomeningeal tuberculosis at 800 […], po QD measured on day 3. It counts as ADME, organism-based. On the set-up: time < 24 hr, route oral. The settings on record: human.
Data set [16] in a line: Tmax in plasma of patient with intracerebral and leptomeningeal tuberculosis at 800 […], po QD measured on day 3. The note with it: human. It is filed as ADME, organism-based. On the set-up: route oral.
Data set [17] in a line: Cmax in CSF of patient with intracerebral and leptomeningeal tuberculosis at 800 […], po QD measured on day 3. The note with it: human. It is filed as ADME, organism-based, Cerebrospinal fluid. On the set-up: route oral. Summed up:
(§3)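 Single patient on steady-state oral moxifloxacin, 400 or 800 mg once daily, sampled on day 3 of each dose. CSF was taken from an external lumbar drain and blood from a peripheral IV catheter into heparin tubes, predose and at 2, 4, 8, 12 and 24 h. Plasma was separated at 1,500 × g for 10 min at room temperature and stored at −20°C.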

The nature of data set [18]: Tmax in CSF of patient with intracerebral and leptomeningeal tuberculosis at 800 […], po QD measured on day 3. It counts as ADME, organism-based, Cerebrospinal fluid. On the set-up: route oral. The note with it: human.
Data set [19] in a line: AUC (0 to 24 hrs) in plasma of patient with intracerebral and leptomeningeal tuberculosis at 400 […], po QD measured on day 3. It counts as ADME, organism-based. On the set-up: time < 24 hr, route oral. The settings on record: human. In short, it runs like this: as §2
For data set [20], the system named is Homo sapiens. Nature of the data set: Hepatotoxicity in patient with intracerebral and leptomeningeal tuberculosis at 400 […], po QD measured on day 3. It counts as toxicity, organism-based. Also noted: route oral. The note with it: in vivo.
Data set [21] is described as follows: Tmax in plasma of patient with intracerebral and leptomeningeal tuberculosis at 400 […], po QD measured on day 3. The settings on record: human. Also noted: route oral. It counts as ADME, organism-based.
The nature of data set [22]: AUC (0 to 24 hrs) in CSF of patient with intracerebral and leptomeningeal tuberculosis at 400 […], po QD measured on day 3. On the set-up: time < 24 hr, dose 400 mg/kg, route oral. The note with it: human. It counts as ADME, organism-based, Cerebrospinal fluid.
Data set [23] can be described thus: AUC (0 to 24 hrs) in CSF of patient with intracerebral and leptomeningeal tuberculosis at 800 […], po QD measured on day 3. It counts as ADME, organism-based, Cerebrospinal fluid. On the set-up: time < 24 hr, route oral. The note with it: human. Summed up:
as §3

Values after ≈ are worked out from the molar mass of the structure shown.

Regarding `COc1c(N2C[C@@H]3CCCN[C@@H]3C2)c(F)cc2c(=O)c(C(=O)O)cn(C3CC3)c12` [MOXIFLOXACIN], the fAUC in data set [1] came to 8400 ng·h/mL; in [10] it was 11600 ng·h/mL; in data set [11] it was 5300 ng·h/mL; in data set [12], 14300 ng·h/mL. Also, the Activity result in the data set with Homo sapiens [2], in the data set with Homo sapiens [3], with Homo sapiens [4], in the data set with Homo sapiens [8], in the data set with Homo sapiens [9] and in the data set on Homo sapiens [20] was “Non-toxic” throughout. Further, the Cmax in [5] was 616 ng/mL; in [7], 2450 ng/mL; in data set [13], 1060 ng/mL; in data set [17], 1420 ng/mL. This molecule came in with a minimum inhibitory concentration (MIC) in [6] of 0.15 µg/mL (≈ 0.374 µM). Also, the Tmax came to 4 h in [14], 2 h in [16], 4 h in [18] and 2 h in data set [21]. In addition, the AUC at 24 h in [15] amounted to 19400 ng·h/mL; in [19], 8900 ng·h/mL; in [22], 8400 ng·h/mL; in [23] it was 14300 ng·h/mL.
